The nature of data set [1]: Cytotoxicity against GFP expressing human CEM cells assessed as maximal non-toxic concentration after 48 to 72 hrs by MTT assay. In kind it is cell-based, CCRF-CEM. In short, it runs like this: (§1)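 MTT assay on uninfected CEM-GFP cells seeded at 2 × 10⁴ cells/well. Samples were added at various concentrations, with untreated or vehicle-treated controls, and incubated 48–72 h. Formazan was solubilized and absorbance read at 540 nm. Non-toxic concentrations were carried into antiviral screening. CC50 was from triplicate determinations.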

Data set [2] relates to Human immunodeficiency virus 1. Nature of the data set: Antiviral activity against HIV1 NL4-3 infected in GFP expressing human CEM cells assessed as inhibition of viral p24 antigen production at non-toxic concentration after 7 days postinfection by ELISA. In kind it is functional, CCRF-CEM. Put shortly: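 CEM-GFP reporter T cells infected with HIV-1 NL4.3 at MOI 0.05 and cultured with samples at the highest non-toxic concentration. Virus production was measured in culture supernatant on day 7 post-infection by p24 antigen capture ELISA.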

For data set [3], the system named is Human immunodeficiency virus. Nature of the data set: Inhibition of HIV reverse transcriptase at 25 ug/mL.
Data set [4] in a line: Cytotoxicity against GFP expressing human CEM cells after 48 to 72 hrs by MTT assay. It counts as cell-based, CCRF-CEM. In short, it runs like this: as §1
In general terms: Tetrazolium assays rely on reduction of a dye to a coloured formazan, in cell work by metabolically active cells.

In data set [5] the target is Human immunodeficiency virus type 1 reverse transcriptase (Human immunodeficiency virus 1) (UniProt Q72547). Nature of the data set: Inhibition of HIV1 reverse transcriptase at 20 ug/mL by EIA.
Data set [6] concerns Human immunodeficiency virus 1. Nature of the data set: Antiviral activity against HIV1 NL4-3 infected in GFP expressing human CEM cells assessed as inhibition of viral infection measured after 9 days postinfection by microfluorometry. The note with it: Human immunodeficiency virus 1, NL4-3, CCRF-CEM, 216 h. It counts as functional, organism-based. Put shortly: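 CEM-GFP human CD4+ T cells, which carry an integrated LTR-driven GFP reporter, infected with HIV-1 NL4.3 at MOI 0.05. Cells were incubated with samples for up to 9 days post-infection. Infection was followed by GFP fluorescence microscopy, and screening inhibition was quantified by GFP microfluorometry. IC50 is the concentration giving 50% inhibition of infected cells (n = 3).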

Data set [7] has as its target Human immunodeficiency virus type 1 reverse transcriptase (Human immunodeficiency virus 1, UniProt Q72547). Nature of the data set: Inhibition of HIV1 reverse transcriptase by EIA.

We go through 23 compounds from ChEMBL document CHEMBL1157554, “Biomimetic synthesis and anti-HIV activity of dimeric phloroglucinols” (Bioorg Med Chem, 2010).

Molecules are shown by their SMILES.

Consider `CC(C)CC(=O)c1c(O)c(C(=O)CC(C)C)c(O)c(C(c2ccco2)c2c(O)c(C(=O)CC(C)C)c(O)c(C(=O)CC(C)C)c2O)c1O`, for which, in data set [1], the MNTC came to 3.75 µM. For the same compound, in data set [2], the “inhibition (INH)” value worked out at 56.8%.

In the case of `CC(C)CC(=O)c1c(O)c(C=O)c(O)c(C(c2ccccn2)c2c(O)c(C=O)c(O)c(C(=O)CC(C)C)c2O)c1O`, the MNTC in data set [1] came out at 15.9 µM. Further, the “inhibition (INH)” value in data set [2] is 26.9%.

Take `CC(=O)c1c(O)c(Cc2c(O)c(C(C)=O)c(O)c(C(C)=O)c2O)c(O)c(C(C)=O)c1O`: the MNTC in data set [1] stood at 0.23 µM. In data set [2], the “inhibition (INH)” value is 0%.

In general, inhibition refers to the share of the control response that was lost under treatment. `COc1c(C)c(O)c(C(C)=O)c(O)c1Cc1c(O)c(CC=C(C)C)c(O)c(C(C)=O)c1O` registered an inhibition in data set [3] of 90%.

As a reminder, the CC50 is the concentration giving 50% cytotoxicity. High values mean better tolerance by the cells, low ones harm at low concentration. Take `Cc1cn([C@H]2C[C@H](N=[N+]=[N-])[C@@H](CO)O2)c(=O)[nH]c1=O` [ZIDOVUDINE]: the MNTC in data set [1] came to 5 µM. Moreover, the CC50 in data set [4] was 24.1 µM. The “inhibition (INH)” value in data set [2] is on record as 89.75%.

As a reminder, the IC50 is the concentration needed to halve the response being measured. As to `CC(=O)c1c(O)c(C(C)=O)c(O)c(C(c2c(O)c(C(C)=O)c(O)c(C(C)=O)c2O)C2CCCCC2)c1O`, the inhibition in data set [5] turned out to be 0%. In addition, the 50% inhibitory concentration (IC50) in data set [6] stood at 4.09 µM. Besides, the MNTC in data set [1] is 9.73 µM. Besides, the 50% cytotoxic concentration (CC50) in data set [4] was determined as 58.9 µM. Further, the “inhibition (INH)” value in data set [2] worked out at 78.5%.

In turn, `CC(C)CC(=O)c1c(O)c(C(=O)CC(C)C)c(O)c(C(c2ccccn2)c2c(O)c(C(=O)CC(C)C)c(O)c(C(=O)CC(C)C)c2O)c1O` displayed an inhibition in data set [5] of 0%. The IC50 in data set [6] amounted to 3.37 µM. Moreover, the MNTC in data set [1] is 7.39 µM. The same compound registered a CC50 in data set [4] of 38.1 µM. Moreover, the “inhibition (INH)” value in data set [2] is 64.7%.

With `CC(C)CC(=O)c1c(O)c(C=O)c(O)c(Cc2c(O)c(C=O)c(O)c(C(=O)CC(C)C)c2O)c1O`, in data set [1], the MNTC stood at 4.1 µM. Further, the “inhibition (INH)” value in data set [2] was determined as 0%.

On to `CC(C)CC(=O)c1c(O)c(C(=O)CC(C)C)c(O)c(C(c2ccc3c(c2)OCO3)c2c(O)c(C(=O)CC(C)C)c(O)c(C(=O)CC(C)C)c2O)c1O`, for which the MNTC in data set [1] was found to be 2.77 µM. Also, in data set [2], the “inhibition (INH)” value was 13.9%.

As to `CC(C)CC(=O)c1c(O)c(C(=O)CC(C)C)c(O)c(C(c2ccccc2)c2c(O)c(C(=O)CC(C)C)c(O)c(C(=O)CC(C)C)c2O)c1O`, in data set [5], the inhibition is 4.61%. Moreover, the IC50 in data set [6] was found to be 0.28 µM. The MNTC in data set [1] amounted to 0.74 µM. This compound yielded a cytotoxic concentration (CC50) in data set [4] of 3.15 µM. Moreover, the “inhibition (INH)” value in data set [2] was 66.5%.

Regarding `CC(=O)c1c(O)c(C(C)=O)c(O)c(C(c2ccco2)c2c(O)c(C(C)=O)c(O)c(C(C)=O)c2O)c1O`, the inhibition in data set [5] is 16.2%. For the same compound, in data set [6], the IC50 is 6.75 µM. The MNTC in data set [1] was determined as 15.1 µM. In data set [4], this compound gave a half-maximal cytotoxic concentration (CC50) of 61.2 µM. Also, in data set [2], the “inhibition (INH)” value worked out at 73%.

One may read the EC50 as the concentration needed to bring the measured effect to its halfway point. A lower EC50 goes with higher potency in that assay. The compound `CC(=O)c1c(O)c(C(C)=O)c(O)c(C(c2c(O)c(C(C)=O)c(O)c(C(C)=O)c2O)c2ccnc3ccccc23)c1O` returned a concentration for a half-maximal effect (EC50) in data set [7] of 470 nM. Also, the inhibition in data set [5] came out at 80.5%. In addition, in data set [6], the IC50 was determined as 18.6 µM. In addition, the MNTC in data set [1] was 35.8 µM. Also, the CC50 in data set [4] worked out at 93.4 µM. Moreover, the “inhibition (INH)” value in data set [2] came to 71.1%.

In the case of `CC(C)C(=O)c1c(O)c(Cc2c(O)c(C(=O)C(C)C)c(O)c(C(=O)C(C)C)c2O)c(O)c(C(=O)C(C)C)c1O`, in data set [1], the MNTC was found to be 0.09 µM. Besides, the “inhibition (INH)” value in data set [2] is listed as 0%.

In data set [5], `CC(=O)c1c(O)c(C(C)=O)c(O)c(C(c2ccc(N(C)C)cc2)c2c(O)c(C(C)=O)c(O)c(C(C)=O)c2O)c1O` displayed an inhibition of 13.4%. In data set [6], the 50% inhibitory concentration (IC50) is 6.06 µM. In addition, in data set [1], the MNTC was 9.07 µM. Moreover, it took 22.1 µM to reach half-maximal cytotoxicity in data set [4] (CC50). In data set [2], the “inhibition (INH)” value came out at 60.6%.

With `CC(=O)c1c(O)c(C(C)=O)c(O)c(C(c2ccc(O)cc2)c2c(O)c(C(C)=O)c(O)c(C(C)=O)c2O)c1O`, the MNTC in data set [1] was determined as 14.3 µM. Moreover, the “inhibition (INH)” value in data set [2] was 56%.

Regarding `CC(=O)c1c(O)c(C(C)=O)c(O)c(C(CCc2ccccc2)c2c(O)c(C(C)=O)c(O)c(C(C)=O)c2O)c1O`, in data set [1], the MNTC amounted to 1.87 µM. Besides, the “inhibition (INH)” value in data set [2] came out at 16%.

For `CC(C)CC(=O)c1c(O)c(C(=O)CC(C)C)c(O)c(C(c2ccc(O)cc2)c2c(O)c(C(=O)CC(C)C)c(O)c(C(=O)CC(C)C)c2O)c1O`, in data set [1], the MNTC came to 1.45 µM. The “inhibition (INH)” value in data set [2] came out at 15.6%.

For `CC(C)CC(=O)c1c(O)c(C(=O)CC(C)C)c(O)c(C(CCc2ccccc2)c2c(O)c(C(=O)CC(C)C)c(O)c(C(=O)CC(C)C)c2O)c1O`, the MNTC in data set [1] was found to be 0.71 µM. In addition, the “inhibition (INH)” value in data set [2] was found to be 15%.

With `CC(C)CC(=O)c1c(O)c(C(=O)CC(C)C)c(O)c(C(c2ccc(OCc3ccccc3)cc2)c2c(O)c(C(=O)CC(C)C)c(O)c(C(=O)CC(C)C)c2O)c1O`, the EC50 in data set [7] was 1040 nM. The same compound came in with an inhibition in data set [5] of 87.8%. Moreover, the 50% inhibitory concentration (IC50) in data set [6] is 2.71 µM. Also, in data set [1], the MNTC is 5.75 µM. In addition, in data set [4], the half-maximal cytotoxic concentration (CC50) stood at 24 µM. Further, the “inhibition (INH)” value in data set [2] came to 70%.

Turning to `CCC(c1c(O)c(C(C)=O)c(O)c(C(C)=O)c1O)c1c(O)c(C(C)=O)c(O)c(C(C)=O)c1O`, in data set [1], the MNTC turned out to be 2.17 µM. For the same compound, the “inhibition (INH)” value in data set [2] was determined as 17.5%.

Turning to `CC(C)CC(=O)c1c(O)c(C=O)c(O)c(C(c2ccc(OCc3ccccc3)cc2)c2c(O)c(C=O)c(O)c(C(=O)CC(C)C)c2O)c1O`, in data set [1], the MNTC came to 7.46 µM. Moreover, the “inhibition (INH)” value in data set [2] worked out at 0%.

As to `CC(C)CC(=O)c1c(O)c(Cc2c(O)c(C(=O)CC(C)C)c(O)c(C(=O)CC(C)C)c2O)c(O)c(C(=O)CC(C)C)c1O`, the MNTC in data set [1] amounted to 0.17 µM. Further, in data set [2], the “inhibition (INH)” value is 0%.

In the case of `CC(C)CC(=O)c1c(O)c(C(=O)CC(C)C)c(O)c(C(c2c(O)c(C(=O)CC(C)C)c(O)c(C(=O)CC(C)C)c2O)c2ccnc3ccccc23)c1O`, in data set [1], the MNTC came to 3.44 µM. Moreover, the “inhibition (INH)” value in data set [2] turned out to be 30.1%.
